Converted amounts (≈) assume the structure as drawn.

For assay [1], the target named is Serine/threonine-protein kinase PAK 3 (Homo sapiens) (UniProt O75914). The assay can be described thus: Inhibition of PAK3 at 10 uM after 1 hr by competitive binding assay. The method, boiled down: (§1)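 Single-dose competitive binding at 10 μM against immobilized ATP-site ligands (DiscoveRx): phage-tagged or HEK-293-expressed DNA-tagged kinase with ligand-loaded streptavidin magnetic beads in 20% SeaBlock, 0.17× PBS, 0.05% Tween 20, 6 mM DTT, 1 h room temperature with shaking. Beads washed, eluted with 0.5 μM free ligand for 30 min; bound kinase quantified by qPCR as % binding inhibition.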

Assay [2] has as its target MAP/microtubule affinity-regulating kinase 3 (Homo sapiens) (UniProt P27448). Kind of assay: Inhibition of MARK3 at 10 uM after 1 hr by competitive binding assay.
Assay [3] has as its target Receptor-type tyrosine-protein kinase FLT3 (Homo sapiens) (UniProt P36888). The assay can be described thus: Inhibition of FLT-3 kinase at 10 uM after 1 hr by competitive binding assay. The method, boiled down:
as §1

In assay [4] the target is Non-receptor tyrosine-protein kinase TYK2 (Homo sapiens) (UniProt P29597). Kind of assay: Inhibition of TYK2 at 10 uM after 1 hr by competitive binding assay. In short, it runs like this:
as §1

In assay [5] the target is Inhibitor of nuclear factor kappa-B kinase subunit alpha (Homo sapiens) (UniProt O15111). The assay can be described thus: Inhibition of IKKalpha at 10 uM after 1 hr by competitive binding assay. The method, boiled down:
as §1

For assay [6], the target named is Ribosomal protein S6 kinase alpha-1 (Homo sapiens) (UniProt Q15418). The assay can be described thus: Inhibition of RPS6KA1 kinase at 10 uM after 1 hr by competitive binding assay. In short, it runs like this:
as §1

Assay [7] deals with Casein kinase I isoform gamma-2 (Homo sapiens) (UniProt P78368). Kind of assay: Inhibition of CSNK1G2 at 10 uM after 1 hr by competitive binding assay. The method, boiled down: as §1
Assay [8] has as its target Tyrosine-protein kinase BTK (Homo sapiens) (UniProt Q06187). Kind of assay: Inhibition of BTK at 10 uM after 1 hr by competitive binding assay. In short, it runs like this:
as §1

The target of assay [9] is Casein kinase II subunit alpha' (Homo sapiens) (UniProt P19784). The assay can be described thus: Inhibition of CSNK2A2 at 10 uM after 1 hr by competitive binding assay. In short, it runs like this:
as §1

Assay [10] addresses Bone morphogenetic protein receptor type-1B (Homo sapiens, UniProt O00238). Kind of assay: Inhibition of BMPR1B at 10 uM after 1 hr by competitive binding assay. In short, it runs like this:
as §1

The subject of assay [11] is CCRF-CEM. The assay can be described thus: Antiproliferative activity against human CEM cells after 72 hrs. The class given is cell-based. The method, boiled down:
(§2)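 Cells in growth medium grown with variable compound concentrations at 37 °C in humidified CO2-controlled atmosphere; incubation 48 h for L1210 and FM3A, 72 h for CEM, 96 h for HeLa. Cell number counted by Coulter counter; IC50 = concentration inhibiting proliferation by 50%.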

Assay [12] concerns HeLa. Kind of assay: Antiproliferative activity against human HeLa cells after 96 hrs. Format: functional, cell-based. The method, boiled down: as §2
For assay [13], the system named is L1210. The assay can be described thus: Antiproliferative activity against mouse L1210 cells after 48 hrs. The class given is functional, cell-based. As to conditions: L1210, 48 h. In short, it runs like this: as §2
For assay [14], the system named is FM3A. The assay can be described thus: Antiproliferative activity against mouse FM3A cells after 48 hrs. Format: functional, cell-based. The method, boiled down: as §2

As for `CCOC(=O)C[C@H]1[C@@H](O[Si](C)(C)C(C)(C)C)[C@H](n2cnc3c(NC(=O)Nc4ccccc4)ncnc32)O[C@@H]1CNC(=O)NC`, the inhibition in assay [1] was 33%; in assay [2], 34%; in [3], 31%; in assay [4], 31%; in assay [5] it was 37%; in [6], 40%. For the same molecule, the inhibition in [7] amounted to 38%; in assay [8], 35%; in assay [9] it was 31%; in assay [10], 47%.

For `CNC(=O)NC[C@H]1O[C@@H](n2cnc3c(NC(=O)Nc4ccc([N+](=O)[O-])cc4)ncnc32)[C@H](O[Si](C)(C)C(C)(C)C)[C@@H]1O[Si](C)(C)C(C)(C)C`, the IC50 in [11] was over 200 µg/mL; in assay [12], over 200 µg/mL; in assay [13] it was at least 200 µg/mL; in [14] it was over 200 µg/mL.

As for `CNC(=O)OC[C@H]1O[C@@H](n2cnc3c(NC(=O)Nc4ccccc4)ncnc32)[C@H](O[Si](C)(C)C(C)(C)C)[C@@H]1O[Si](C)(C)C(C)(C)C`, the IC50 is over 200 µg/mL in assay [11], at least 200 µg/mL in [12], 160 µg/mL (≈ 238 µM) in assay [13] and over 200 µg/mL in assay [14].

As to `CNC(=O)OC[C@H]1O[C@@H](n2cnc3c(NC(=O)Nc4cccc(I)c4)ncnc32)[C@H](O[Si](C)(C)C(C)(C)C)[C@@H]1O[Si](C)(C)C(C)(C)C`, the IC50 in [11], in assay [12], in [13] and in [14] was over 200 µg/mL in each case.

As for `CNC(=O)OC[C@H]1O[C@@H](n2cnc3c(NC(=O)NC4CCCCC4)ncnc32)[C@H](O[Si](C)(C)C(C)(C)C)[C@@H]1O[Si](C)(C)C(C)(C)C`, the IC50 in assay [11] is 175 µg/mL (≈ 258 µM); in [12], 69 µg/mL (≈ 102 µM); in [13], 74 µg/mL (≈ 109 µM); in assay [14], over 200 µg/mL.

Consider `CNC(=O)OC[C@H]1O[C@@H](n2cnc3c(NC(=O)Nc4ccc([N+](=O)[O-])cc4)ncnc32)[C@H](O[Si](C)(C)C(C)(C)C)[C@@H]1O[Si](C)(C)C(C)(C)C`, for which the IC50 in [11] came out at 15 µg/mL (≈ 20.9 µM); in [12] it was 1.5 µg/mL (≈ 2.09 µM); in assay [13], 7.7 µg/mL (≈ 10.7 µM); in assay [14] it was 24 µg/mL (≈ 33.5 µM).

`CCCNC(=O)Nc1ncnc2c1ncn2[C@@H]1O[C@H](CNC(=O)NC)[C@@H](O[Si](C)(C)C(C)(C)C)[C@H]1O[Si](C)(C)C(C)(C)C`: the IC50 came out at 4.4 µg/mL (≈ 6.91 µM) in assay [11], 3.3 µg/mL (≈ 5.18 µM) in [12], 3.9 µg/mL (≈ 6.12 µM) in assay [13] and 4.7 µg/mL (≈ 7.38 µM) in [14].

Values taken from ChEMBL document CHEMBL1933013, “Synthesis, SAR, and preliminary mechanistic evaluation of novel antiproliferative N⁶,5'-bis-ureido- and 5'-carbamoyl-N⁶-ureidoadenosine derivatives” (Bioorg Med Chem, 2012).
